Source: ChEMBL document CHEMBL2311334, “Synthesis and evaluation of 8-oxoadenine derivatives as potent Toll-like receptor 7 agonists with high water solubility” (Bioorg Med Chem Lett, 2013)
In brackets after ≈: the same amount, converted by molar mass.

Columns and labels:
Toll-like receptor 7 [1] = target: T1, Toll-like receptor 7 (Homo sapiens, UniProt Q9NYK1); experiment: Agonist activity at human TLR7 expressed in HEK293 cells by NFkappaB SEAP reporter gene assay; assay type: cell-based
T1 sequence (Q9NYK1 whole entry): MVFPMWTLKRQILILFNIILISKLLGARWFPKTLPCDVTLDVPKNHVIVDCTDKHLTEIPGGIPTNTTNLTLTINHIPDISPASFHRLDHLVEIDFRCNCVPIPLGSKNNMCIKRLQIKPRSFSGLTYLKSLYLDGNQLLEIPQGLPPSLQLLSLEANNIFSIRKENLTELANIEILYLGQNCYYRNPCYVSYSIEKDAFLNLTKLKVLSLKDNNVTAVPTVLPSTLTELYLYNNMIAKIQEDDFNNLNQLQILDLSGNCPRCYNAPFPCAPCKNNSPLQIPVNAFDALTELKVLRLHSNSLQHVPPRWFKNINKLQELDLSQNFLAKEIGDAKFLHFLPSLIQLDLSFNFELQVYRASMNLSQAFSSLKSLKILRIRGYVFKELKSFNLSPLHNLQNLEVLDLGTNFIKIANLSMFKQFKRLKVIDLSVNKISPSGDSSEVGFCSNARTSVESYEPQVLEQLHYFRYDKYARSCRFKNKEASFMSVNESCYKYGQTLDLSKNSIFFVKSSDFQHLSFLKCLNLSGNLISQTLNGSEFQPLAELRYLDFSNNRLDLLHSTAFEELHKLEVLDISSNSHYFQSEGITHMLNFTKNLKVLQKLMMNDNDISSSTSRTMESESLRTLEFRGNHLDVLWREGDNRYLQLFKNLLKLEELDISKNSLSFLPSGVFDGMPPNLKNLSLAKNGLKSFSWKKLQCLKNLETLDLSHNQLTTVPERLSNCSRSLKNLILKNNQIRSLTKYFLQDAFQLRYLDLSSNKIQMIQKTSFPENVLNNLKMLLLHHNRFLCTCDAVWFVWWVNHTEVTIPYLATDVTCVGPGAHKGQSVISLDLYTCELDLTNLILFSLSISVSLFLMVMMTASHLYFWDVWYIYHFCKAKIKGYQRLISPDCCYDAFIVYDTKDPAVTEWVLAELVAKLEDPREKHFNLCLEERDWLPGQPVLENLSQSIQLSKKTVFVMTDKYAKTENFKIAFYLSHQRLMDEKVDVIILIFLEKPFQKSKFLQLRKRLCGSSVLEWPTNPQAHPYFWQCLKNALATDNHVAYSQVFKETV
How it was run: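 HEK293 cells stably transfected with human TLR7 plus an NF-κB-driven SEAP reporter. EC50 taken from reporter read-out, given as the mean of two independent experiments.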

[2] = Aqueous solubility in pH 7.4 buffer; assay type: physicochemical
How it was run: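 Solubility measured in pH 7.4 buffer.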

Mus musculus [3] = experiment: Increase in IFN level in Balb/c mouse plasma at 1 mg/kg, iv measured after 6 hrs post dose by L929 cells and VSV based bioassay; assay type: functional
How it was run: (§1)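 Female Balb/c mice were given a single intravenous dose of test compound. Plasma interferon was sampled 6 h post dose and quantified by a bioassay using L929 cells challenged with vesicular stomatitis virus, with values reported in IU/mL.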

Toll-like receptor 7 [4] = target: T2, Toll-like receptor 7 (Mus musculus, UniProt P58681); experiment: Agonist activity at mouse TLR7
T2 sequence (P58681 whole entry): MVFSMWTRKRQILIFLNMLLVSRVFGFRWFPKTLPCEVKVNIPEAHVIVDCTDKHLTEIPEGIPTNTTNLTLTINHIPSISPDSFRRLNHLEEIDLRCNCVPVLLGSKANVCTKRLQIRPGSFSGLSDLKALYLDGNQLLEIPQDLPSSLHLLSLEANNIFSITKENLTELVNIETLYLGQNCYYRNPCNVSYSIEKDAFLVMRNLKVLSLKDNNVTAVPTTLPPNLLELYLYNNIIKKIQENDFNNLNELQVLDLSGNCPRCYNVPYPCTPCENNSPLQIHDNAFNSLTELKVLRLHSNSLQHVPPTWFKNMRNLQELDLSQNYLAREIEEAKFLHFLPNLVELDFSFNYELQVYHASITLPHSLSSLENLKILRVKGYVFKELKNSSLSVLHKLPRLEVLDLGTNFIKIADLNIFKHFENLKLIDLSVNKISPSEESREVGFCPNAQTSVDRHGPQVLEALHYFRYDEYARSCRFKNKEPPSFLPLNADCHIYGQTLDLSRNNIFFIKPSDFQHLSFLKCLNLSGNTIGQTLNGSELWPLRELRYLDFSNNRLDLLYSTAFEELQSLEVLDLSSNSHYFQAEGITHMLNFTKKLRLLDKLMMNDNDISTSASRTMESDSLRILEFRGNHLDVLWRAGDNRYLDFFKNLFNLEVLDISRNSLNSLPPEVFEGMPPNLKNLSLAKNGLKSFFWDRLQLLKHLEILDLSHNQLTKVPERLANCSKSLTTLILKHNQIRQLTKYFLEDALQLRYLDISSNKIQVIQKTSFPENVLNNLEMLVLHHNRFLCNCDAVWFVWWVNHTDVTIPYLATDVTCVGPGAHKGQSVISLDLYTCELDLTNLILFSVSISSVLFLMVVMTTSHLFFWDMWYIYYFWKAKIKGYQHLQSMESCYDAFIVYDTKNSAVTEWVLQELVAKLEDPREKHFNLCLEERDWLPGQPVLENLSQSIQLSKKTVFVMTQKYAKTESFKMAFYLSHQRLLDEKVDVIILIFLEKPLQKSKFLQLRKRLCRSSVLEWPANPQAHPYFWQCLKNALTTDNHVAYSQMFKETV

[5] = Antitumor activity against mouse HM1 cells xenografted in B6C3F1 mouse assessed as inhibition of lung metastasis at 0.1 mg/kg, iv administered biweekly starting on day 1 post tumor xenografting measured on day 35 post tumor xenografting; assay type: functional; details: in the assay text read “starting on day 11 post” for “starting on day 1 post”
How it was run: (§2)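 HM-1 ovarian cancer cells injected subcutaneously into B6C3F1 mice on day 0. Primary tumor surgically removed under isoflurane on day 10. Compound given intravenously twice weekly from day 11. Lung metastases counted on day 35 and expressed as % inhibition. Six mice per group, mean ± SD. Significance versus vehicle by Wilcoxon test.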

[6] = Potency index, ratio of antitumor activity of 852A to test compound against mouse HM1 cells xenografted in B6C3F1 mouse; assay type: functional
[7] = Antitumor activity against mouse HM1 cells xenografted in B6C3F1 mouse assessed as inhibition of lung metastasis at 1 mg/kg, iv administered biweekly starting on day 11 post tumor xenografting measured on day 35 post tumor xenografting
[8] = target: T3, Toll-like receptor 7 (Homo sapiens) (UniProt Q9NYK1); experiment: Potency index, ratio of EC50 of 852A to EC50 of test compound for human TLR7 expressed in HEK293 cells by NFkappaB SEAP reporter gene assay; assay type: cell-based
T3 sequence (whole entry): T1 sequence (Q9NYK1 whole entry)

[9] = Half life in Balb/c mouse at 1 mg/kg, iv; assay type: ADME, organism-based; design: dose 1 mg/kg, route intravenous; details: in vivo
How it was run: (§3)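 Female Balb/c mice dosed intravenously at 1 mg/kg. Vdss and T1/2 calculated from this PK study.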

[10] = Volume of distribution at steady state in Balb/c mouse at 1 mg/kg, iv; assay type: ADME, organism-based; design: dose 1 mg/kg, route intravenous; details: in vivo, read-out: Vdss; how it was run: as §3
[11] = Antitumor activity against mouse HM1 cells xenografted in B6C3F1 mouse assessed as inhibition of lung metastasis at 10 mg/kg, iv administered biweekly starting on day 1 post tumor xenografting measured on day 35 post tumor xenografting; assay type: functional; details: in the assay text read “starting on day 11 post” for “starting on day 1 post”; how it was run: as §2
Mus musculus [12] = experiment: Increase in IFN level in Balb/c mouse plasma at 10 mg/kg, iv measured after 6 hrs post dose by L929 cells and VSV based bioassay; assay type: functional; how it was run: as §1
[13] = Antitumor activity against mouse HM1 cells xenografted in B6C3F1 mouse assessed as inhibition of lung metastasis at 1 mg/kg, iv administered biweekly starting on day 1 post tumor xenografting measured on day 35 post tumor xenografting; assay type: functional; details: in the assay text read “starting on day 11 post” for “starting on day 1 post”; how it was run: as §2

For `CCCCNc1nc(N)c2[nH]c(=O)n(Cc3ccc(N4CCC(N(C)C)CC4)nc3)c2n1`, the EC50 (Toll-like receptor 7 [1]) was 9.4 nM and the solubility [2] was 71 µg/mL (≈ 162 µM).

`CCCCNc1nc(N)c2[nH]c(=O)n(Cc3ccc(CN4CCOCC4)cc3)c2n1` showed an EC50 (Toll-like receptor 7 [1]) of 58 nM and a solubility [2] of 8 µg/mL (≈ 19.4 µM).

Work on `CCCCNc1nc(N)c2[nH]c(=O)n(Cc3ccc(CN4CCN(C)CC4)cc3)c2n1` yielded an EC50 (Toll-like receptor 7 [1]) of 7 nM and a solubility [2] of 108 µg/mL (≈ 254 µM).

`CCCCNc1nc(N)c2[nH]c(=O)n(Cc3ccc(N4CCC(N(C)C)C4)nc3)c2n1` (configuration not stated) gave an EC50 (Toll-like receptor 7 [1]) of 7.4 nM and a solubility [2] of 53 µg/mL (≈ 125 µM).

`CCCCNc1nc(N)c2[nH]c(=O)n(Cc3ccc(OCCN(C)C)nc3)c2n1` gave an Activity (Mus musculus [3]) of 840 IU/ml, an EC50 (Toll-like receptor 7 [4]) of 4.6 nM and an EC50 (Toll-like receptor 7 [1]) of 7.2 nM. The inhibition in vivo at 0.1 mg/kg [5] was 78%, the Ratio [6] was >100 and the solubility [2] was 372 µg/mL (≈ 929 µM). The inhibition in vivo at 1 mg/kg [7] was 100%, the Ratio EC50 [8] was 370 and the half-life [9] was 1.3 h. It also gave a Vd [10] of 6.6 L/kg.

`CCCCNc1nc(N)c2[nH]c(=O)n(Cc3ccc(N4CCNCC4)nc3)c2n1` gave an EC50 (Toll-like receptor 7 [1]) of 48.5 nM and a solubility [2] of 63 µg/mL (≈ 158 µM).

`CCc1nc2c(N)nc3ccccc3c2n1CCCCNS(C)(=O)=O` [CPG-52852] gave an inhibition in vivo at 10 mg/kg [11] of 55%, an EC50 (Toll-like receptor 7 [4]) of 6220 nM and an EC50 (Toll-like receptor 7 [1]) of 2660 nM. It also gave an Activity (Mus musculus [12]) of 19 IU/ml and an inhibition in vivo at 1 mg/kg [13] of 6%.

With `CCCCNc1nc(N)c2nc(O)n(Cc3ccc(C)nc3)c2n1` the EC50 (Toll-like receptor 7 [1]) was 32 nM and the solubility [2] was < 1 µg/mL.

For `CCCCNc1nc(N)c2[nH]c(=O)n(Cc3ccc(CN(C)C)cc3)c2n1`, the EC50 (Toll-like receptor 7 [1]) was 9.3 nM and the solubility [2] was 98 µg/mL (≈ 265 µM).

Molecule `CCCCNc1nc(N)c2[nH]c(=O)n(Cc3ccc(OCCN4CCOCC4)nc3)c2n1` has an EC50 (Toll-like receptor 7 [1]) of 50.2 nM and a solubility [2] of 34 µg/mL (≈ 76.8 µM).

`CCCCNc1nc(N)c2[nH]c(=O)n(Cc3ccc(CN4CCCCC4)cc3)c2n1` gave an EC50 (Toll-like receptor 7 [1]) of 7.6 nM and a solubility [2] of 19 µg/mL (≈ 46.4 µM).

With `CCCCNc1nc(N)c2nc(O)n(Cc3ccc(C)cc3)c2n1` the EC50 (Toll-like receptor 7 [1]) was 166 nM and the solubility [2] was < 1 µg/mL.

`CCCCNc1nc(N)c2[nH]c(=O)n(Cc3ccc(N(C)CCCN(C)C)nc3)c2n1` showed an EC50 (Toll-like receptor 7 [1]) of 72.8 nM and a solubility [2] of 725 µg/mL (≈ 1700 µM).

`CCCCNc1nc(N)c2[nH]c(=O)n(Cc3ccc(N4CCN(C)CC4)nc3)c2n1` showed an EC50 (Toll-like receptor 7 [1]) of 5.4 nM and a solubility [2] of 7 µg/mL (≈ 17 µM).

In the case of `CCCCNc1nc(N)c2[nH]c(=O)n(Cc3cccc(CN4CCN(C)CC4)c3)c2n1`, the EC50 (Toll-like receptor 7 [1]) is reported as 130 nM.

Work on `CCCCNc1nc(N)c2[nH]c(=O)n(Cc3cccc(CN4CCCCC4)c3)c2n1` yielded an EC50 (Toll-like receptor 7 [1]) of 30.1 nM.

Molecule `CCCCNc1nc(N)c2[nH]c(=O)n(Cc3ccc(OCCCN(C)C)nc3)c2n1` has a solubility [2] of 288 µg/mL (≈ 695 µM).

Work on `CCCCNc1nc(N)c2[nH]c(=O)n(Cc3ccc(OCCCCN(C)C)nc3)c2n1` yielded an EC50 (Toll-like receptor 7 [1]) of 15.2 nM and a solubility [2] of 350 µg/mL (≈ 817 µM).

`CCCCNc1nc(N)c2[nH]c(=O)n(Cc3ccc(OCCNC)nc3)c2n1` showed an EC50 (Toll-like receptor 7 [1]) of 166 nM.

For `CCCCNc1nc(N)c2nc(O)n(Cc3ccc(OC)nc3)c2n1`, the EC50 (Toll-like receptor 7 [1]) was 28.1 nM and the solubility [2] was < 1 µg/mL.
